From publication PMC4729448 (Molecular cancer therapeutics, 2013)

Columns and labels:
OE33 xenograft tumors = assay: OE33 tumor xenograft in athymic nude mice; assay type: in vivo, athymic nude mice (BALB/c-nu/nu); conditions: 12 days; for effect on growth of established OE33 xenograft tumors: 75 mg/kg/day orogastric
[1] = test system: microtubule network in OE33 cells; assay: Anti-α-Tubulin immunofluorescence of microtubule network in OE33 cells; assay type: cell-based; conditions: 48 h
OE33 cells [2] = assay: Crystal violet cell proliferation assay; assay type: cell-based; conditions: for IC50: Homo sapiens, OE33, 48 h, read-out: IC50, OE33 cell proliferation/viability
OE33 cells [3] = assay: Phase-contrast cellular morphology of OE33 cells; assay type: cell-based; conditions: 48 h
[4] = oral administration, published literature ref 1, 10-12; cited from earlier work
[5] = Pharmacokinetic analysis in cannulated rat model; assay type: in vivo, Sprague Dawley rats; conditions: for observable effects in the animals following dosing: rat pharmacokinetic studies
In short: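 Fasted male Sprague Dawley rats fitted with carotid artery and jugular and/or femoral vein catheters. Dosed iv or orally with 0.2 micron-filtered solutions; automated sampling allowed both routes in the same animal. Plasma separated by centrifugation and stored at -80 °C. Prodrug, 2-ME2 and metabolites quantified by LC-MS/MS against deuterated internal standards. Parameters from non-parametric analysis; animals observed after dosing.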

[6] = Dissolution in sterile water; assay type: physicochemical
[7] = test system: microtubule distribution in OE33-tumor xenografts; assay: Anti-α-Tubulin immunofluorescence of OE33 tumor xenograft sections; assay type: in vivo, athymic nude mice (BALB/c-nu/nu); conditions: treated OE33-tumor xenograft sections vs untreated
[8] = Sprague-Dawley, rat, plasma, iv, 5.21 mg/kg

SMILES | effect on growth of established OE33 xenograft tumors (OE33 xenograft tumors) | microtubule disruption ([1]; 5 μM) | IC50 (OE33 cells [2]) [µM] | alteration of cellular morphology compared to 2-ME2-PD1 (OE33 cells [3]; 2.5 μM or 5 μM) | serum bioavailability [4] | AUC(0-t) [5, 8] [ng·h/mL] | Cmax [5, 8] [ng/mL] | half-life [5, 8] [min] | observable effects in the animals following dosing [5] | reduction in tumor volume relative to the control group (OE33 xenograft tumors; oral 75 mg/kg/d) [%] | microtubule disruption ([1]; 2.5 μM) | IC50 fold higher than 2-ME2 (OE33 cells [2]; OE33 viability, 48 h) [fold] | solubility in sterile water [6] | alteration of cellular morphology (OE33 cells [3]; 2.5 μM) | alteration of cellular morphology (OE33 cells [3]; 5 μM) | microtubule distribution and cellular morphology in tumor xenografts [7]
COc1cc2c(cc1O)CC[C@@H]1[C@@H]2CC[C@]2(C)[C@@H](O)CC[C@@H]12 [2-ME2, 2-Methoxyestradiol] | inconsistent | totally disrupted | ~6 | much more drastic | 1 - 2% | 321 | 1220 | 59 | no observable effects |  |  |  |  |  |  | 
COc1cc2c(cc1OCOP(=O)([O-])[O-])CC[C@@H]1[C@@H]2CC[C@]2(C)[C@@H](OC(C)=O)CC[C@@H]12.[Na+].[Na+] [2-ME2-PD1, disodium (((8R,9S,13S,14S,17S)-17-acetoxy-2-methoxy-13-methyl-7,8,9,11,12,13,14,15,16,17-decahydro-6H-cyclopenta[a]phenanthren-3-yl)oxy)methyl phosphate] | inhibited the growth | significantly disrupted | ~17 |  |  |  |  |  | no observable effects | 60 ± 5 | not very prominent | ~3 | readily dissolves in sterile water | mild to no alterations | atrophy | striking alteration in microtubule distribution
